Most compounds without a hit are left out; they make up all but 1.8% or so of the library.
SUMO1 PPI mod – modulators of human SUMO1-mediated protein-protein interactions. SUMO1 binding to a labelled peptide, TR-FRET, 1 h. inhibition, % at 20 µM. hit rate 0.33% among 360,000. AID 602429; in the data active means inhibition above about 37%
DNMT1 inh – blocks human DNA methyltransferase DNMT1; DNMT1 molecular beacon, Hinp1I cleavage, fluorescence; P26358; inhibition (reported as % activation of signal), % at 10 µM; hit rate 0.83% among 360,000; in the data active means inhibition above about 50%
LMPTP inh – blocks human LMPTP phosphatase. P24666. recombinant LMPTP-A, OMFP fluorogenic substrate, fluorescence intensity. inhibition, % at 20 µM. hit rate 0.22% among 360,000. AID 651560;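 active means compounds that cut the enzyme signal by at least half of the control window in the single-dose screen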
Target sequence (P24666 whole entry, looked up): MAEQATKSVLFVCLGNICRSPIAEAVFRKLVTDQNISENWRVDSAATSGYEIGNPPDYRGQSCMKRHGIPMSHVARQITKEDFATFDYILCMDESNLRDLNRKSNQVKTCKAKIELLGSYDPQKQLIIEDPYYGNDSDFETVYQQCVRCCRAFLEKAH
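Assay system: LMPTP-A enzyme. Input: 0.625 nM LMPTP-A final. Probe or stimulus: 400 µM OMFP. Compound dosing: single 20 µM dose. Schedule: 50 min dark incubation at room temperature. Detection: fluorescence intensity of OMFP turnover product. Read-out: percent inhibition versus substrate-only and uninhibited controls. Benchmarks: no-enzyme low control, uninhibited high control.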
Scp-1 inhibitor – Scp-1 (human) phosphatase inhibition; Recombinant Scp1, phosphopeptide, malachite green phosphate absorbance; Q9GZU7; hit rate 0.88% among 340,000; inhibition, % at 20 µM;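 active means inhibition above about 50% at 20 µM, limit read from the data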
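Test system: SCP-1 catalytic domain; Buffer or medium: Acidic Tris acetate buffer with magnesium and detergent; Also added: Phosphorylated 17-residue peptide substrate; Compound: single 20 µM dose, 1% DMSO; Schedule: enzyme reaction 45 min at room temperature, colour 5 min, stabilisation 30 min; Signal: Phosphate-binding colour reagent, absorbance read at 630 nm.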
STEP block – blocks human striatal-enriched tyrosine phosphatase. inhibition, % at 20 µM. AID 588621. hit rate 0.25% among 360,000. recombinant STEP, OMFP fluorogenic substrate, fluorescence;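 active means inhibition at 20 µM, scaled per plate between control wells, above about 37%, limit read from the data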
Target sequence (P54829 whole entry, looked up): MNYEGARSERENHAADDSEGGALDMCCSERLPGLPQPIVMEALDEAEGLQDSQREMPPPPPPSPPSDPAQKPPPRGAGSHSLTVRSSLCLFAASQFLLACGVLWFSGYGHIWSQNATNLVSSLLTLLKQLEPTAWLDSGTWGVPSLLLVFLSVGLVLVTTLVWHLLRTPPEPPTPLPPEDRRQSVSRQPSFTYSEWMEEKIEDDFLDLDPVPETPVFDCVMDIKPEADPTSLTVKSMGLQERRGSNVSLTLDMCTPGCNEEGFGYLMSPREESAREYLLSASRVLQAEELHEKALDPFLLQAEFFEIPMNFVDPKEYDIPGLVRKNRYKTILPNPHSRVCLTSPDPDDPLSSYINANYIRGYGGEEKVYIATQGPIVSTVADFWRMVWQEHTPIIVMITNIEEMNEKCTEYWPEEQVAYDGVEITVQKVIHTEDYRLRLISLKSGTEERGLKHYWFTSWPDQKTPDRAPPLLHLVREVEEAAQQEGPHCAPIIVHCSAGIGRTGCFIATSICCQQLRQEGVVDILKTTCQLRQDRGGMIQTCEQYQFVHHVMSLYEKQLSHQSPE
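System: isolated STEP enzyme; schedule: 20 min enzyme reaction at room temperature, protected from light; medium: Bis-Tris buffer pH 6.0, 2.5 mM DTT, 0.005% Tween 20; signal: fluorescence, 480/540 nm; dosing: single compound dose of 20 µM, 1% DMSO final; also added: OMFP substrate, 25 µM final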
Large screens that a line does not name were inactive.

CC(C)NC(=O)CSc1nnc2sc3ccccc3n12	none
O=C(NCc1ccncc1)c1csc([C@@H]2C[C@H](O)[C@@H](CO)O2)n1	none (no result: Scp-1 inhibitor)
O=C(Cn1cc2c(n1)CCCC2)NC1CCCCCC1	none
CC(NC(=O)CN(Cc1ccccc1)S(=O)(=O)c1ccccc1)c1cccnc1 (configuration not stated)	none
CCn1cc(C(=O)O)c(=O)c2cc(F)c(N3CCN(C(=S)NC(=O)c4ccc(F)c(F)c4)CC3)cc21	LMPTP inh 52
CC(Sc1nnc(C(C)Oc2ccc(F)cc2)o1)C(=O)NCc1ccc2c(c1)OCO2 (configuration not stated)	none (no result: Scp-1 inhibitor)
Cc1cccc(NC(=O)N2CCC(C(=O)c3ccc(F)cc3)CC2)c1	none
CCN1C(=O)/C(=C2\SC(=S)N(CCCOC)C2=O)c2ccccc21	none
CCOC(=O)/C(C)=C1\NC(C)(C)Cc2ccccc21	Scp-1 inhibitor 100.8
O=C(O)c1ccccc1NS(=O)(=O)c1ccc(N/N=C/c2cccc(O)c2O)c([N+](=O)[O-])c1	LMPTP inh 69.4, Scp-1 inhibitor 88.5
O=S(=O)(O)c1cc(Cl)cc(N=Nc2ccc(O)cc2O)c1O	DNMT1 inh 68, LMPTP inh 50, Scp-1 inhibitor 73
COc1ccccc1C(=O)NCC(=O)OCC(=O)Nc1ccc2[nH]c(=O)[nH]c2c1	SUMO1 PPI mod 47
O=C1NC(=S)S/C1=C\C=C\c1ccc([N+](=O)[O-])o1	SUMO1 PPI mod 97.0, DNMT1 inh 91.1, LMPTP inh 82.1, Scp-1 inhibitor 87.0, STEP block 65.9
CCN1C(=O)[C@@H]2[C@@H](c3ccc(SC4CCCCC4)cc3)N3CCCC[C@@]3(C(=O)OC)[C@@H]2C1=O	none
CCc1cc(=O)[nH]c(SCC(=O)Nc2ccc3c(c2)OCCO3)n1	none
Oc1ccc(Cl)cc1N=Nc1ccccc1	none
O=S(=O)(O)c1cccc2c(N=Nc3ccc(O)c4ncccc34)cccc12	LMPTP inh 51, Scp-1 inhibitor 95, STEP block 51
CCc1nc2c(OCc3cccc(Cl)c3)cccn2c1N(C)C(=O)c1ccncc1	none (no result: Scp-1 inhibitor)
O=c1[nH][nH]c2c(N=Cc3ccccc3O)ccc(F)c12	SUMO1 PPI mod 92, DNMT1 inh 118, LMPTP inh 70, Scp-1 inhibitor 91, STEP block 94
Cc1cc2nc3ccc(=[N+](C)C)cc-3sc2cc1N	SUMO1 PPI mod 54, DNMT1 inh 57
Cc1ccc(S(=O)(=O)NC2CCCCC2)c(C)c1NS(C)(=O)=O	none
COc1ccc(-c2ccc(C(=O)Nc3cccc(N(C)C)c3)c3occc23)c(C)c1	none (no result: Scp-1 inhibitor)
CC(C)CCNC(=O)c1cc2c(=O)n3ccccc3nc2s1	none
COc1cc(C2C(C#N)=C(N)Oc3cc(C)oc(=O)c32)cc2c1OCO2 (configuration not stated)	SUMO1 PPI mod 46
O=C(Nc1cccc(-c2nc3ncccc3o2)c1)c1sc2ccccc2c1Cl	LMPTP inh 50.2
COc1cc(/C=C2\SC(=Nc3ccc(Cl)c(C(=O)O)c3)NC2=O)c(Br)c(Br)c1O	Scp-1 inhibitor 53.1
Cc1c(C(=O)NCCC#N)sc(=O)n1Cc1ccc(C(=O)N(C)C)cc1	none (no result: Scp-1 inhibitor)
Cn1c(=O)c(NCCc2ccccc2)c2c3c(cccc31)C(=O)c1ccccc1-2	DNMT1 inh 76
O=C(O)c1c2c(nc3ccccc13)/C(=C/c1ccc(O)cc1)CC2	DNMT1 inh 87, Scp-1 inhibitor 62, STEP block 41
C=CCC[C@@H](CCCCC)OC(=O)/C=C/[C@H](O)[C@@H](O)C[C@H](O)CC=C	none (no result: DNMT1 inh, Scp-1 inhibitor, STEP block)
CN(C)c1ccc(C=c2c3cc([N+](=O)[O-])ccc3n3c2cc(-c2ccccc2)[n+]3C)cc1	SUMO1 PPI mod 59, LMPTP inh 68
Cc1ccc(-c2cc(C(=O)Nc3ccccn3)c3ccccc3n2)o1	DNMT1 inh 61, Scp-1 inhibitor 58
Cc1onc(-c2ccccc2)c1C(=O)NC1CC1	none
CCCCCC1=C(C(=O)OC)C(C(=O)OCC)N(S(=O)(=O)C(F)(F)F)c2ccccc21 (configuration not stated)	none
Cc1c(C(=O)OCC2CCCO2)[nH]c2c1C(=O)CC(c1ccco1)C2 (configuration not stated)	DNMT1 inh 98, LMPTP inh 53, Scp-1 inhibitor 84
CCn1c(/C=C/N(C)c2ccccc2)[n+](CC)c2ccc(Cl)cc21	Scp-1 inhibitor 74
CC(C)Oc1ccc(-c2nc(NCC3CCCO3)c3ccccc3n2)cc1 (configuration not stated)	LMPTP inh 50.9
CCc1c(O)nc2sc3ccccc3n2c1=O	none
COc1ccc(NC(=O)C2CC(=O)N(c3ccccc3F)C2)cc1S(=O)(=O)N1CCCCC1 (configuration not stated)	none (no result: Scp-1 inhibitor)
Cc1cccc2nc3c(nc12)CCCC3	none
CCCc1cc(=O)[nH]c(SCC(=O)NCC2COc3ccccc3O2)n1 (configuration not stated)	none
CCOC(=O)N(C)C[C@H]1OCc2cnnn2CCCC(=O)N([C@@H](C)CO)C[C@H]1C	none (no result: Scp-1 inhibitor)
COC(=O)c1ccc(COC(=O)CNC(=O)CNC(=O)c2ccc(OC)cc2)cc1	none
COc1cc2c(cc1CNC[C@H]1O[C@@H](n3ccc(N)nc3=O)[C@H](O)[C@@H]1O)OCO2	none (no result: Scp-1 inhibitor)
COc1ccc(OC)c(/C=C/C(=O)OCC(=O)NCc2cccs2)c1	none
N#Cc1c(-c2ccccc2)c(C#N)c2nc3ccccc3n2c1N	none
CCOc1ccc2nc3cc(N=Nc4ccc(N)nc4N)ccc3c(N)c2c1	SUMO1 PPI mod 115.8, LMPTP inh 72.2, STEP block 66.2
O=[N+]([O-])c1ccc(N=Nc2ccc(O)cc2O)cc1	none
COc1ccc(CCC(=O)OCC(=O)Nc2ccc3[nH]c(=O)[nH]c3c2)cc1	none
CCOc1cc(/C=N/NC(=O)c2ccc(-c3csc(Nc4ccc(C)cc4)n3)cc2)ccc1OCC(=O)O	DNMT1 inh 77.5, LMPTP inh 91.6, Scp-1 inhibitor 66.2, STEP block 83.6
Cc1[nH]ccc(=O)c1Cc1c(Cl)cccc1Cl	LMPTP inh 78.2
COC(=O)c1cc(C(=O)N2CCN(c3cccc(C)c3C)CC2)cc([N+](=O)[O-])c1	SUMO1 PPI mod 61
O=[N+]([O-])c1cccc(/C=N/Nc2nc(C(Cl)(Cl)Cl)nc3ccccc23)c1	none
Cc1ccc(NC(=O)Nn2cnnc2)cc1Cl	SUMO1 PPI mod 49.1
N#C/C(=C(/O)c1ccc(-c2cccc([N+](=O)[O-])c2)o1)c1nc2ccccc2s1	LMPTP inh 52.3, Scp-1 inhibitor 88.8
CNc1ccc2c3c(cccc13)C(=O)N(C)C2=O	DNMT1 inh active
